Screening data deposited in PubChem by several laboratories.
UCH37 DUB inh = inhibitors of human UCH37 deubiquitinase, primary screen, biochemical, Ub-AMC cleavage, fluorescence; inhibition, % (no concentration beside the values); actives 0.33% (n = 330,000); purified proteasome/UCH37; Ubiquitin carboxyl-terminal hydrolase isozyme L5 (Homo sapiens), Q9Y5K5; AID 588478, 2011;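 active = mean inhibition over replicate wells above about 20%, limit read from the data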;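 note: 0% = compound-free wells with enzyme and 100% = wells lacking proteasome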
Target sequence (Q9Y5K5 whole entry, looked up): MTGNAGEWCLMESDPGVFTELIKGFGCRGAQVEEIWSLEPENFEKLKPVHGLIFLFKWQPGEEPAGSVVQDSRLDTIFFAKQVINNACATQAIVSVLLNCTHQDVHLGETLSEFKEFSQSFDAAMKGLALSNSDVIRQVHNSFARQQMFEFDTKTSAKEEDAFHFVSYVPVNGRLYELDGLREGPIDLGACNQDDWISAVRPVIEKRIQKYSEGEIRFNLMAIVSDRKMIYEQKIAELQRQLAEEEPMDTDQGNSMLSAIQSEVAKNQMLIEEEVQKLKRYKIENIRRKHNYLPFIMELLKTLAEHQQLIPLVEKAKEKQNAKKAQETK
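Reagent: Ub-AMC substrate; assay system: Proteasome-associated human UCH37 deubiquitinase; controls: no-proteasome and no-compound wells; read-out: % inhibition of Ub-AMC cleavage fluorescence; timing: 30 min preincubation with enzyme, 25 min cleavage at room temperature; signal: AMC fluorescence from Ub-AMC cleavage, excitation 355 nm, emission 460 nm; buffer or medium: Tris-HCl pH 7.4 plus ovalbumin, ATP-MgCl2, DTT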
UBC13 polyUb = UBC13 polyubiquitin chain formation inhibitors, primary screen, biochemical, TR-FRET, uHTS | Ubiquitin-conjugating enzyme E2 N (Homo sapiens), P61088 | inhibition, % at 20 µM | actives 0.47% (n = 330,000) | AID 485273, 2010; in the data active = inhibition above about 45%, passing the limit was not always enough
Target sequence (P61088 whole entry, looked up): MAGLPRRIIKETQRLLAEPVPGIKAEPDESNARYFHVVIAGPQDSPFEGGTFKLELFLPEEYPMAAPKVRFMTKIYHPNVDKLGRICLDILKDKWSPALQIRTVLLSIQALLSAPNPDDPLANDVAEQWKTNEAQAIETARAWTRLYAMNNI
MEKK2mut PB1 HTS = MEK5 binding signal on mutant MEKK2 PB1, primary screen, biochemical, multiplex bead flow cytometry, Alexa488-MEK5. Alexa488-MEK5 binding to MEKK2 mutant. percent response, % at 10 µM. actives 0.35% (n = 290,000). AID 1530, 2009; in the data active = percent response above about 24%, passing the limit was not always enough
MEKK2 WT-MEK5 = modulators of MEK5 binding to wildtype MEKK2, primary screen, biochemical, multiplex bead flow cytometry, Alexa488-MEK5. AID 1531, 2009. binding response (% of control), % at 10 µM. Mitogen-activated protein kinase kinase kinase 2 (Homo sapiens), Q9Y2U5. Alexa488-MEK5 binding to MEKK2 WT; actives lie on both sides. actives 1.1% (n = 290,000); in the data active = binding response below about 67% or above about 130%
MEKK3 PB1 HTS = modulators of MEKK3-MEK5 PB1 binding, primary screen, biochemical, wildtype MEKK3, multiplex bead flow cytometry, Alexa488-MEK5; Mitogen-activated protein kinase kinase kinase 3 (Homo sapiens), Q99759; bead-based flow cytometry, Alexa488-MEK5 binding to MEKK3; actives lie on both sides; 0 = blocked by unlabeled MEK5, 100 = vehicle; binding response (% of control), % at 10 µM; actives 1.4% (n = 290,000);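 active = binding response more than 3 SD above or below the average of its plate-row segment, actives on both sides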;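 note: Alexa488 bead fluorescence after subtracting the streptavidin-only scavenger bead signal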
Apaf1 inhib = inhibitors of human Apaf-1 apoptosome, primary screen, biochemical, DEVD-Rh110 fluorescence, uHTS; Apoptotic protease-activating factor 1 (Homo sapiens), O14727; reconstituted apoptosome caspase-3 activity; inhibition, % at 20 µM; actives 0.71% (n = 330,000); AID 489030, 2010; active = inhibition of at least 40% at 20 µM;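 note: plate controls were DMSO wells for no effect and DEVD-CHO caspase inhibitor wells for full effect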
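System: reconstituted apoptosome with Apaf-1, cytochrome c, caspase-9, procaspase-3, dATP; Signal: Rh110 fluorescence intensity; Schedule: 30 min compound preincubation, 50 min activation, room temperature; Reagent: cytochrome c trigger plus (Z-DEVD)2-Rh110 caspase-3 substrate.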
MEKK2wt confirm = modulators of MEK5 binding to wildtype MEKK2, confirmation, biochemical, single concentration, multiplex bead flow cytometry. binding response (% of control), % at 10 µM. shares compounds with MEKK3 PB1 HTS. Alexa488-MEK5 binding to MEKK2 WT; actives lie on both sides. AID 1892, 2009. actives 2.4% (n = 5,900); in the data active = binding response below about 16% or above about 210%; inactive = in between
MEKK2mut confirm = mutant MEKK2 PB1-MEK5 binding signal retest – biochemical, single concentration, multiplex bead flow cytometry, confirmation; AID 1893, 2009; shares compounds with MEKK3 PB1 HTS; percent response, % at 10 µM; actives 2% (n = 5,900); Alexa488-MEK5 binding to MEKK2 mutant; in the data active = percent response mostly above about 71%, no sharp cut-off; inactive = mostly below about 38%;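 note: higher means compound restores mutant binding toward wildtype level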
MEKK3 confirm = MEKK3 wild-type PB1 binding to MEK5, inhibitors, confirmation, biochemical, bead multiplex flow cytometry, single concentration, wildtype | shares compounds with MEKK3 PB1 HTS | Alexa488-MEK5 binding to MEKK3; hits give low values | binding response (% of control), % at 10 µM | actives 1.8% (n = 5,900);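 active = binding response below 72% of control, or above a set upper limit, though filed actives all read lower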;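 note: 100% = DMSO only wells and 0% = binding blocked by excess unlabeled MEK5; lower values mean stronger disruption of MEK5 binding to MEKK3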
Numbers without * were called inactive; x = no result given; [ ] = remark or other dose. Compounds with a hit are over-represented: about 3% of the library has one in this group of screens.

SMILES	UCH37 DUB inh	UBC13 polyUb	MEKK2mut PB1 HTS	MEKK2 WT-MEK5	MEKK3 PB1 HTS	Apaf1 inhib	MEKK2wt confirm	MEKK2mut confirm	MEKK3 confirm
Cc1ccc(C)c(N2CCN(C(=S)Nc3ccc4nc(N5CCOCC5)cc(C)c4c3)CC2)c1	-7	-10	-1	110	126	18	x	x	x
COc1ccc(CNC(=O)CCCN2C(=O)c3ccccc3C2=O)cc1	0	-11	1	110	119	14	x	x	x
CC(=O)NC1=C(Nc2ccc(N(C)C)cc2)C(=O)c2ccccc2C1=O	x	-212	4	91	88	24	x	x	x
CCN(CC)CCNC(=O)COc1ccc(OC)cc1	4	8	-8	94	94	-6	x	x	x
CCSc1nnc(NC(=O)C2Cc3ccccc3CN2S(=O)(=O)CC)s1 (stereo not given)	5	-22	-1	16*[inhibitor]	12*[inhibitor]	10	99	2	104
COc1ccccc1C(=O)NCCC(=O)Nc1cccnc1	3	6	-13	80	73*[inhibitor]	-6	105	0	102
CCN1C(=O)N(CC)C2NC(=S)NC21 (stereo not given)	1	-5	4	106	103	-4	x	x	x
CC(CN(C(N)=O)c1ccccc1O)C(=O)O (stereo not given)	-1	-8	16	104	111	0	x	x	x
COc1cccc2cc(C(C)N(CCCN3CCOCC3)C(=O)Nc3ccccc3)oc12 (stereo not given)	-1	2	3	103	101	-1	x	x	x
CC1C=CCC2C(=O)N(c3ccc(OC(=O)c4ccco4)cc3)C(=O)C12 (stereo not given)	0	-2	7	134	161*	-1	111	6	106
CCCn1c(SCC(=O)NCC2CCCO2)nc2c1c(=O)n(C)c(=O)n2C (stereo not given)	-2	8	1	100	101	8	x	x	x
CCN(CC)CC#CCC(O)(c1ccccc1)C1CCCC1 (stereo not given)	2	7	-2	46*[inhibitor]	95	0	116	4	106
COc1ccccc1CNC(=O)CSc1ccc(C)cc1	1	-5	2	112	145*	4	103	2	102
O=C(O)C1=C[C@H](c2ccc(C(F)(F)F)cc2)C[C@H](OCc2ccc(CO)cc2)O1	0	-13	4	107	82	3	x	x	x
Nc1cccc2c1C(=O)N(Cc1cccc(Cl)c1)C2=O	-95	39	-5	97	104	-1	x	x	x
COC(=O)c1ccc(CSc2nnc(NC(C)C)s2)o1	5	5	-2	84	71*[inhibitor]	15	108	0	101
CCC(=O)OCCNc1cc(Sc2nc3ccccc3[nH]2)c2nonc2c1[N+](=O)[O-]	7	x	0	102	120	x	x	x	x
Oc1ccc(O)c(-c2cnns2)c1	2	x	0	105	132*	x	111	6	107
O=C(CON=Cc1ccccc1OC(F)F)NC1CCCC1	1	x	x	x	x	x	x	x	x
